This is a sample that favours compounds with a hit; in the whole collection about 2.6% have one here.
OX1R antag-1 – OX1R (HCRTR1) antagonists, primary screen, fluorescence, CHO/OX1R cells, Fluo-8 calcium, orexin A. Orexin/Hypocretin receptor type 1 (Homo sapiens), O43613. Fluo-8 calcium fluorescence. inhibition, % at 5 µM. actives 0.43% (n = 330,000). AID 434989, 2010;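 active = inhibition above its plate's threshold, mean inhibition of all tested compounds on the plate plus 3 SD, cut at about 37% in these data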;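 note: 0% = orexin A challenge wells and 100% = SB-334867-A antagonist wells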
OXTR potentiate – human OXTR potentiators, primary screen, fluorescence, CHO-OTR cells, Fluo-8 calcium; Fluo-8 calcium fluorescence, potentiator mode; 0% = oxytocin EC15, 100% = EC100; activation, % at 3 µM; actives 0.061% (n = 320,000);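 active = activation above that plate's cutoff, the mean activation of tested compounds plus 3 SD, cut at about 6.6% in these data, passing the limit was not always enough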;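 note: 100% uses oxytocin at 75 nM as the full agonist control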
Target sequence (P30559 whole entry, looked up): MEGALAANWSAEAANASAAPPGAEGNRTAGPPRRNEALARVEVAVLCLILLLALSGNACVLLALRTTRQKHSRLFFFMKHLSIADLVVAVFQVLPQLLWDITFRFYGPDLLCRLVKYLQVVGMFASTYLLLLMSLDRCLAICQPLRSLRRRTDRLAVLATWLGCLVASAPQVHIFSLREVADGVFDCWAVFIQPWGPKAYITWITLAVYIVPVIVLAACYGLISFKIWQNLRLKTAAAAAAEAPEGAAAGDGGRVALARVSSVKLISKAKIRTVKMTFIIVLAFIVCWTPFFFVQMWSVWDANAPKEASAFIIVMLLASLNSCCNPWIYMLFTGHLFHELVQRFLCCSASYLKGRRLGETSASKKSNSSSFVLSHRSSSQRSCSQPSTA
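Material: CHO-OTR cells, human receptor; compound dosing: single dose, 3.0 µM nominal final compound concentration; schedule: 6 min compound pre-incubation at room temperature, 100 s kinetic read; measured by: kinetic Fluo-8 calcium fluorescence; read-out basis: % activation vs EC15 and EC100 oxytocin; controls: EC15 oxytocin alone as 0%, 75 nM oxytocin as 100%; replicates: singlicate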
OX1R antag-2 – antagonists of human orexin 1 receptor (OX1R) | Orexin/Hypocretin receptor type 1 (Homo sapiens), O43613 | OX1R-expressing cells, FRET antagonist read-out | inhibition, % at 6.6 µM | actives 1.8% (n = 330,000) | AID 485270, 2010; in the data active = inhibition mostly above about 38%, no sharp cut-off; inactive = mostly below about 40%;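 note: 0% = agonist challenge alone and 100% = reference antagonist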
V1R ag counter – agonists of human V1a receptor, primary screen, counter-screen for OXTR agonist project, fluorescence, CHO-V1R cells; activation, % at 3 µM; Fluo-8 calcium fluorescence, agonist mode; 0% DMSO, 100% 3 nM vasopressin; Vasopressin V1a receptor (Homo sapiens), P37288; actives 0.25% (n = 320,000);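 active = activation above the mean activation of all tested compounds plus 3 SD, per screening run, cut at about 20% in these data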;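 note: signal is peak over basal fluorescence ratio across a 100 second FLIPR read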
CHO parental Ca – ATP-evoked calcium signal inhibitors, parental CHO, primary screen, counter-screen for OX1R antagonist project, cell-based, fluorescence, Fluo-8 calcium dye; AID 463079, 2010; actives 0.63% (n = 330,000); inhibition, % at 5.6 µM; parental CHO-K1, ATP-induced calcium, Fluo-8 fluorescence;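 active = inhibition above that plate's mean sample inhibition plus 3 SD, cut at about 26% in these data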;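 note: 0% = ATP-challenged DMSO wells and 100% = DMSO wells without ATP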
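Assay system: untransfected parental CHO cell line. Also added: ATP agonist challenge. Dosing: one dose, 5.6 µM nominal. Measured by: Fluo-8 fluorescence. Read-out: % inhibition. Benchmarks: ATP wells versus no-ATP DMSO wells. Repeats: no replicates.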
OXTR ag – human OXTR agonists, primary screen, fluorescence, CHO-OTR cells, Fluo-8 calcium | Oxytocin receptor (Homo sapiens), P30559 | Fluo-8 calcium fluorescence; normalized: DMSO 0%, oxytocin 100% | activation, % at 3 µM | actives 0.32% (n = 320,000);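 active = activation above the mean of all tested compounds plus 3 SD, cutoff set per screening run, cut at about 20% in these data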;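 note: peak over basal fluorescence ratio from a 100 s FLIPR kinetic read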
Active calls of the source: *.

SMILES | OX1R antag-1 | OXTR potentiate | OX1R antag-2 | V1R ag counter | CHO parental Ca | OXTR ag
N#Cc1nc(-c2ccc(Cl)cc2)oc1NCc1ccco1 | 10 | -16 | 28 | 1 | 44* | 1
COc1cc2sc3cc(NCC[C@@H]4CCCN4C)ccc3c(=O)c2cc1OC | -2 | 6 | 23 | 0 | -17 | 0
CSC1=NC2(CC(c3ccccc3)Oc3cc(O)ccc32)CC(C)(C)N1 (centres undefined) | -22 | -21 | -70 | 42* | -18 | 21*
O=C(Nc1ccc(F)cc1)C(Sc1nnc2ccccn12)c1ccccc1 (centres undefined) | -17 | -4 | 15 | 0 | -2 | -1
COCCNc1nnc(SCC(=O)NNC(=O)c2ccc([N+](=O)[O-])cc2)s1 | -10 | 2 | 59* | 0 | -1 | 1
CCCCc1nnc(NC(=O)C2CC(=O)N(Cc3ccccc3)C2)s1 (centres undefined) | -29 | -10 | 7 | 1 | -24 | -1
CCOC(=O)c1cc2c(=O)n3ccccc3nc2n(C(C)C)c1=NC(=O)c1ccncc1 | -14 | -12 | 43 | 0 | -13 | -2
O=C(O)C(c1ccccc1)N1C(=O)/C(=C\c2ccc(O)c(O)c2)SC1=S (centres undefined) | 10 | -15 | 11 | 14 | 12 | 19
O=C(COC(=O)c1ccc(O)cc1)Nc1cc(S(=O)(=O)N2CCOCC2)ccc1Cl | -9 | -10 | 4 | 10 | 4 | 12
CC1(c2ccc(Cl)cc2)NC(=O)N(CC(=O)N2CCc3ccccc32)C1=O (centres undefined) | 21 | -13 | -2 | 28* | -3 | 40*
[O-]/[N+](=C\c1ccco1)c1ccc(Cl)cc1 | -9 | -12 | 12 | -1 | 6 | -1
Cc1ccc(C)c(NC(=O)CN(C)C(=O)c2cc(-c3cccs3)nn2-c2ccccc2)c1 | -45 | -5 | 23 | 0 | -15 | -2
Cc1nn(Cc2ccc(C(=O)N3CCN(C(=O)c4ccco4)CC3)o2)c(C)c1[N+](=O)[O-] | -17 | 2 | 66* | 0 | -12 | 0
O=S(=O)(c1ccc(N2CCCC2)cc1)C(F)(F)F | -8 | -10 | 30 | 6 | 40* | 9
CC(=O)NS(=O)(=O)c1ccc2c(c1)C(=O)c1cc(S(=O)(=O)NC(C)=O)ccc1-2 | -13 | -17 | 58* | 0 | -10 | 0
CCCOc1ccc(C(=O)NNC(=S)NC(=O)c2ccccc2)cc1 | 78* | -27 | 0 | 115* | 56* | 101*
O=C(N/N=C/c1cccc([N+](=O)[O-])c1)c1ccc2nc[nH]c2c1 | -10 | -9 | 38 | 1 | -7 | 1
CCn1c(=NC(=O)CS(=O)(=O)c2ccc(F)cc2)sc2cccc(OC)c21 | 0 | -13 | 14 | -1 | 20 | -2
O=C(NC(=S)NNC(=O)c1ccccc1O)c1cccs1 | 6 | -6 | 4 | 18 | 4 | 9
Cn1cc([N+](=O)[O-])c(C(=O)Nc2ccc(C(=O)N3CCCCC3)cc2)n1 | -16 | 0 | 73* | 2 | -10 | 1
CCc1sc(C(=O)NCCCN2CCCC2=O)cc1Br | -21 | 2 | 10 | 1 | -14 | 0
COc1ccc(CCC(=O)Nc2cccc(S(=O)(=O)N3CCCCCC3)c2)cc1OC | -17 | -10 | -1 | 10 | -12 | 6
COc1cc(C(=S)N2CCOCC2)cc(Br)c1OS(=O)(=O)c1ccccc1 | 18 | -7 | 35* | 5 | 5 | 5
O=[N+]([O-])c1cc(-c2ccc(/C=N\n3cnnc3)o2)cc([N+](=O)[O-])c1 | -14 | -5 | 69* | 0 | -9 | 0
COc1cccc([C@@H]2CC=C(C(=O)O)[C@H](c3cccc(Cl)c3)N2S(=O)(=O)c2ccc(C)cc2)c1 | 9 | -8 | 69* | 1 | -17 | 0
SMILES | OX1R antag-1 | OXTR potentiate | OX1R antag-2 | V1R ag counter | CHO parental Ca | OXTR ag
COc1cc([N+](=O)[O-])c2ncsc2c1 | -7 | -2 | 69* | 1 | -11 | 0
CCCCCCCCCCCCCCCC[n+]1ccc(/C=N/O)cc1 | 58* | -8 | 38 | 8 | 80* | 14
Nc1cc2c(cc1[N+](=O)[O-])OCCO2 | -18 | -7 | 49* | 1 | -14 | 0
COc1ccc(-n2c(C)cc(C(=O)CN3C(=O)NC4(CCCc5sccc54)C3=O)c2C)cc1 (centres undefined) | -19 | -6 | 41 | 1 | -16 | 0
Cc1ccc(C(=O)NC(=S)N2CCN(c3cc(C)ccc3C)CC2)cc1 | -14 | -16 | 28 | -1 | -13 | -1
CCCC(=O)OCCNc1cc(Sc2nc3ccccc3[nH]2)c2nonc2c1[N+](=O)[O-] | 13 | -2 | 65* | 0 | 38* | -3
CCN(CC)c1ccc(/C=C(\C#N)C(=O)c2ccc(Br)cc2)cc1 | 78* | -11 | 13 | 70* | 54* | 133*
CCC(C)C(NC(=O)c1ccccc1)C(=O)Nc1ccc(S(=O)(=O)Nc2cc(C)nc(C)n2)cc1 (centres undefined) | -7 | 1 | 2 | 0 | -4 | 0
COc1cc(OC)c(OC)cc1/C=N/NC(=O)c1cc(-c2cccn2C)n[nH]1 | 0 | 5 | 59* | -1 | -14 | -1
CC(C)N(Cc1ccccc1)C(=O)CN1c2cccc3cccc(c23)S1(=O)=O | -6 | -7 | 39* | 1 | -27 | 0
O=S(=O)(Nc1nc2ccccc2nc1NCc1ccco1)c1ccc(Cl)cc1 | -11 | -19 | 53 | 8 | -16 | 7
COc1cc(/C=N/NC(=O)Cc2ccccc2)cc([N+](=O)[O-])c1O | 0 | -4 | 54* | -1 | -2 | -1
Cc1cc(NC(=O)/C=C/c2ccco2)ccc1NC(=O)c1ccccc1 | -21 | -14 | 14 | 1 | -19 | -2
CCN1C(N(C)CCc2c[nH]c3ccccc23)=N[C@@H](c2cccc(C(F)(F)F)c2)C(C(=O)OC)=C1C | 23 | -10 | 3 | 7 | 12 | 23*
O=C(Nc1ccc(Cl)cn1)c1ccccc1[N+](=O)[O-] | -8 | -5 | 28 | 2 | -11 | 0
COc1ccc(N(CC(=O)Nc2c(C)n(C)n(-c3ccccc3)c2=O)S(=O)(=O)c2ccccc2)cc1OC | -8 | -1 | 9 | 1 | 2 | 1
CC(C)C(c1nnnn1C(C)(C)C)N1CCC(Cc2ccccc2)CC1 (centres undefined) | -5 | -8 | 6 | 0 | 42* | -1
Cc1cc(C)cc(NS(=O)(=O)c2cnc(Cl)c(Cl)c2)c1 | 52* | -25 | 30 | 0 | 95* | 1
CS(=O)(=O)Nc1ccccc1C(=O)Nc1cc(Cl)cc(Cl)c1 | 11 | -13 | 46* | 11 | 19 | 18
